Measurements taken from article PMC6851786 (Journal of Clinical Pharmacology, 2019).
“Also recorded” adds a separate entry of the source. Read-outs that look alike come from different tables or passages of the source. One block for each compound: values may come before it.

How the values were obtained:
[1] = Part 2: effect of CYP3A inhibitor itraconazole on avadomide PK; format: in vivo, human (healthy adult subjects); conditions: for Tmax / Vd/F / half-life / AUC(0-inf) / AUC(0-t) / Cmax: human, plasma
Method in brief: (§1)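 Open-label, nonrandomized, single-sequence crossover in healthy adults, each subject serving as own control. Plasma for test compound was taken predose and at 0.5, 1, 2, 3, 4, 6, 8, 12, 24, 48 and 72 h postdose and assayed by validated LC-MS/MS (LLOQ 1 ng/mL; range 1–400 ng/mL). Parameters came from noncompartmental analysis, including apparent volume. The ANOVA used ln AUC0-t, AUC0-inf and Cmax, with treatment fixed and subject random. Combination/alone geometric mean ratios are given with 90% CI.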

[2] = Part 3: effect of CYP1A2 inhibitor fluvoxamine on avadomide PK; format: in vivo, human (healthy adult subjects); conditions: for Tmax / Vd/F / half-life / AUC(0-inf) / AUC(0-t) / Cmax: human, plasma; for AUC(0-inf): AUC0-inf; for AUC(0-inf) / AUC(0-t) / Cmax: Geometric LS Means; for AUC(0-t): AUC0-t
Method in brief: as §1

[3] = Part 4: effect of CYP3A4 inducer rifampin on avadomide PK; format: in vivo, human (healthy adult subjects); conditions: for Tmax / Vd/F / half-life / AUC(0-inf) / AUC(0-t) / Cmax: human, plasma; for AUC(0-inf): AUC0-inf; for AUC(0-inf) / AUC(0-t) / Cmax: Geometric LS Means; for AUC(0-t): AUC0-t
Method in brief: as §1

Safety assessment = format: in vivo, human (healthy adult subjects)
[4] = across the 0.5- to 3.5-mg dose range; cited from earlier work
[5] = cited from earlier work
CYP3A4/5 and CYP1A2 = conditions: human liver microsomes; ref data on file; cited from earlier work
[6] = cited from earlier work; remark: listed apart in the source
[7] = with the CYP1A2 inhibitor fluvoxamine; cited from earlier work
[8] = cited from earlier work; remark: listed apart in the source
CYP1A2 = conditions: healthy subjects; cited from earlier work
[9] = avadomide + itraconazole/avadomide
[10] = avadomide + fluvoxamine/avadomide
[11] = fluvoxamine coadministration versus alone
[12] = oral, 3 mg, avadomide alone, Part 3, N 18, ANOVA
[13] = oral, avadomide + fluvoxamine, N 18, ANOVA
[14] = avadomide + rifampin /avadomide
[15] = oral, 3 mg, avadomide alone, Part 4, N 19, ANOVA
[16] = oral, avadomide + rifampin, N 18, ANOVA
[17] = Part 2, following avadomide alone
[18] = Part 2, following avadomide plus itraconazole
[19] = Part 3, following avadomide alone
[20] = Part 3, following avadomide plus fluvoxamine
[21] = Part 4, following avadomide plus rifampin
[22] = Part 3, following fluvoxamine alone
[23] = with the CYP3A4 inducer carbamazepine
[24] = with the CYP3A inhibitor ketoconazole
[25] = Part 4, following rifampin alone

geometric mean ratio of AUC0-t to AUC0-inf ([1]; avadomide 3 mg alone and with itraconazole, 72-hour sampling): greater than 90%
AUC0-t, Ratio of Geometric LS Means [1, 9]: 100.54%
Cmax, Ratio of Geometric LS Means [1, 9]: ~93.64%
Tmax ([1]; oral): 1 h
Vd/F ([1]; oral): 53.8 L
half-life ([1]; oral): 8.79 h
AUC(0-inf) ([1]; oral, 3 mg): 708 ng·h/mL
AUC(0-t) ([1]; oral, 3 mg): 675 ng·h/mL
Cmax ([1]; oral, 3 mg): 70.8 ng/mL
AUC(0-inf) ([1]; po, 3 mg): 708 ng·h/mL
AUC(0-t) ([1]; po, 3 mg): 675 ng·h/mL
Cmax ([1]; po, 3 mg): 70.8 ng/mL
Tmax ([1]; po, 3 mg): 1 h
Vd/F ([1]; po, 3 mg): 54.7 L
half-life ([1]; po, 3 mg): 8.94 h
geometric mean ratio of AUC0-t to AUC0-inf ([2]; avadomide 3 mg alone and with fluvoxamine, 72-hour sampling): greater than 90%
AUC0-inf, Ratio of Geometric LS Means [2, 10]: 154.81%
AUC0-t, Ratio of Geometric LS Means [2, 10]: 160.35%
Cmax, Ratio of Geometric LS Means [2, 10]: 107.59%
decrease of apparent clearance [2, 11]: 34%
prolongation of avadomide t½ [2, 11]: 50%
Tmax ([2]; oral): 0.79 h
Vd/F ([2]; oral): 54.3 L
half-life ([2]; oral): 13.7 h
AUC(0-inf) [2, 12]: 709 ng·h/mL
AUC(0-t) [2, 12]: 667 ng·h/mL
Cmax ([2]; oral, 3 mg, avadomide alone, Part 3, N 19, ANOVA): 70.2 ng/mL
AUC(0-inf) [2, 13]: 1100 ng·h/mL
AUC(0-t) [2, 13]: 1070 ng·h/mL
Cmax [2, 13]: 75.6 ng/mL
Tmax ([2]; po, 3 mg): 0.5 h
Vd/F ([2]; po, 3 mg): 55.2 L
half-life ([2]; po, 3 mg): 9.16 h
geometric mean ratio of AUC0-t to AUC0-inf ([3]; avadomide 3 mg alone and with rifampin, 72-hour sampling): greater than 90%
AUC0-inf, Ratio of Geometric LS Means [3, 14]: 62.83%
AUC0-t, Ratio of Geometric LS Means [3, 14]: 62.34%
Cmax, Ratio of Geometric LS Means [3, 14]: 88.17%
Tmax ([3]; oral): 0.53 h
Vd/F ([3]; oral): 57.3 L
half-life ([3]; oral): 6.08 h
AUC(0-inf) [3, 15]: 733 ng·h/mL
AUC(0-t) [3, 15]: 687 ng·h/mL
Cmax [3, 15]: 74.8 ng/mL
AUC(0-inf) [3, 16]: 460 ng·h/mL
AUC(0-t) [3, 16]: 428 ng·h/mL
Cmax [3, 16]: 65.9 ng/mL
Tmax ([3]; po, 3 mg): 0.55 h
Vd/F ([3]; po, 3 mg): 55 L
half-life ([3]; po, 3 mg): 9.29 h
SMILES: Cc1nc2cccc(N)c2c(=O)n1C1CCC(=O)NC1=O (centres unmarked) [Avadomide]
number of TEAEs reported (Safety assessment; [17]): 2 TEAEs
subjects reporting TEAEs (Safety assessment; [17]): 10.5%
number of TEAEs reported (Safety assessment; [18]): 2 TEAEs
subjects reporting TEAEs (Safety assessment; [18]): 10.5%
moderate TEAE of vomiting, considered related to the IP (Safety assessment; [19]): 1 subject
number of TEAEs reported (Safety assessment; [19]): 7 TEAEs
subjects reporting TEAEs (Safety assessment; [19]): 15.8%
number of TEAEs reported (Safety assessment; [20]): 9 TEAEs
subjects reporting TEAEs (Safety assessment; [20]): 38.9%
subjects reporting TEAEs (Safety assessment; Part 4, after avadomide alone): No subjects reported TEAEs
number of TEAEs reported (Safety assessment; [21]): 1 TEAE
subjects reporting TEAEs (Safety assessment; [21]): 5.6%
tolerability (Safety assessment; single oral dose of 3 mg alone or coadministered with fluvoxamine, itraconazole, or rifampin): well tolerated
plasma exposure versus dose [4]: increased in a dose‐dependent manner
plasma avadomide t½ (without CYP inhibition) ([5]; healthy subjects): ~8 h
Tmax ([5]; single oral dose 3 to 15 mg, healthy adult subjects): approximately 1 hour
tolerability ([5]; single oral doses of up to 15 mg, healthy subjects): well tolerated
enzymes involved in oxidative metabolism (CYP3A4/5 and CYP1A2): major enzymes involved in the oxidative metabolism; also recorded: major isozymes involved in oxidative metabolism; also recorded: metabolized mainly by CYP3A and CYP1A2 in vitro

SMILES: COCCCC/C(=N\OCCN)c1ccc(C(F)(F)F)cc1 [fluvoxamine, reference compound]
number of TEAEs reported (Safety assessment; [22]): 11 TEAEs
subjects reporting TEAEs (Safety assessment; [22]): 31.6%

SMILES: CCC(C)n1ncn(-c2ccc(N3CCN(c4ccc(OCC5COC(Cn6cncn6)(c6ccc(Cl)cc6Cl)O5)cc4)CC3)cc2)c1=O (centres unmarked) [itraconazole, reference compound]
subjects reporting TEAEs (Safety assessment; Part 2, after itraconazole alone): No subjects reported TEAEs

SMILES: Nc1cccc2c1C(=O)N(C1CCC(=O)NC1=O)C2=O (centres unmarked) [pomalidomide]
AUC, % of that when administered alone [6, 23]: 79.7%
Cmax, % of that when administered alone [6, 23]: 75.0%
AUC, % of that when administered alone [6, 24]: 118.8%
Cmax, % of that when administered alone [6, 24]: 107.3%
AUC, % of that when administered alone [7]: 225.1%
Cmax, % of that when administered alone [7]: 123.7%
metabolism and elimination [8]: primarily metabolized by CYP1A2 and CYP3A, with a low fraction excreted in urine as unchanged drug

SMILES: CO[C@H]1/C=C/O[C@@]2(C)Oc3c(C)c(O)c4c(O)c(c(/C=N/N5CCN(C)CC5)c(O)c4c3C2=O)NC(=O)/C(C)=C\C=C\[C@H](C)[C@H](O)[C@@H](C)[C@@H](O)[C@@H](C)[C@H](OC(C)=O)[C@@H]1C [rifampin, reference compound]
number of TEAEs reported (Safety assessment; [25]): 5 TEAEs
subjects reporting TEAEs (Safety assessment; [25]): 22.2%
increase in conversion of caffeine to paraxanthine mediated by CYP1A2 (CYP1A2): 15%
